Reference: ChEMBL document CHEMBL1671640, “Antifungal activities of human beta-defensins HBD-1 to HBD-3 and their C-terminal analogs Phd1 to Phd3” (Antimicrob Agents Chemother, 2009)
Converted amounts (≈) assume the structure as drawn. Each block holds one molecule with its values, some of them ahead of it. The source made the active and inactive calls. The rule behind the calls is not given here. Where a SMILES comes first, the peptide text is derived from it. Bridges are numbered along the chain shown (N, C = ends).

Legend:
[1] = system: Candida albicans; assay: Fungicidal activity against Candida albicans ATCC 18804 at MFC pretreated with 5 mM sodium azide for 2 hrs at 30 deg C; type: functional, organism-based
Summary of the method: (§1)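 Mid-log cells at 10^6/ml in phosphate buffer were preincubated 2 h at 30°C with shaking with 5 mM sodium azide or 50 µM CCCP. Peptides were then added at MFC for 2 h at 30°C. Cells plated on YEPD agar for 24 h and colonies counted as percent killing. Three independent experiments in duplicate.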

[2] = system: Candida albicans; assay: Fungicidal activity against Candida albicans ATCC 18804 at MFC in presence of 5 mM CaCl2; type: functional, organism-based
Summary of the method: (§2)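 Mid-log cells at 10^6/ml in 10 mM phosphate buffer pH 7.4 containing added NaCl (25 or 100 mM), CaCl2 (0.5 or 5 mM) or MgCl2 (0.5 or 25 mM). Peptides at the stated multiple of MFC, 2 h at 30°C. Aliquots diluted and plated on YEPD agar for 24 h. Colonies counted and percent killing calculated. Three independent experiments in duplicate.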

[3] = system: Candida albicans; assay: Fungicidal activity against Candida albicans ATCC 18804 at MFC in presence of 100 mM NaCl; type: functional, organism-based; summary of the method: as §2
[4] = system: Candida albicans; assay: Fungicidal activity against Candida albicans ATCC 18804 at MFC in presence of 0.5 mM Mg2+; type: functional, organism-based; summary of the method: as §2
[5] = system: Candida albicans; assay: Antifungal activity against Candida albicans ATCC 18804 after 24 hrs; type: functional; conditions: ATCC 18804, 24 h
Summary of the method: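 Mid-log C. albicans (subcultured 2 h in YEPD after 20 h aerobic growth at 30°C), washed and resuspended at 10^6 cells/ml in 10 mM phosphate buffer pH 7.4. Exposed to peptides for 2 h at 30°C, then diluted, plated on YEPD agar and incubated 24 h at 30°C. MFC = concentration giving no viable colonies. Averages of three independent experiments in duplicate.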

[6] = system: Candida albicans; assay: Drug uptake in Candida albicans ATCC 18804 assessed as cellular localization at MFC50 by confocal fluorescence microscopy; type: ADME, organism-based; conditions: in vivo
Summary of the method: (§3)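 C. albicans treated 15 min at 30°C with N-terminally carboxyfluorescein-labelled peptides at 50% MFC plus 4 µg/ml propidium iodide. Untreated cells served as control. Examined by confocal microscopy using 488- and 543-nm laser lines, 63× water objective and 1 airy unit optical sections.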

[7] = Drug localization in membranes of Candida albicans ATCC 18804 at 50% MFC by confocal microscopy; type: ADME; summary of the method: as §3
[8] = Toxicity in human Erythrocyte assessed as hemolysis upto 75 uM; type: cell-based
Summary of the method: (§4)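 Human erythrocytes from heparinized blood, washed three times in 5 mM HEPES pH 7.4 with 150 mM NaCl. 10^7 cells/ml incubated with a range of peptide concentrations for 30 min at 37°C with gentle mixing. Supernatant absorbance read at 540 nm. 0.1% Triton X-100 lysis taken as maximum.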

[9] = system: Candida albicans; assay: Induction of membrane damage in Candida albicans ATCC 18804 at 50% MFC by propidium iodide staining; type: functional, organism-based; summary of the method: as §3
[10] = system: Candida albicans; assay: Fungicidal activity against Candida albicans ATCC 18804 at MFC in presence of 0.5 mM Ca2+; type: functional, organism-based; summary of the method: as §2
[11] = system: Candida albicans; assay: Fungicidal activity against Candida albicans ATCC 18804 assessed as […] killing rate at 2 times MFC in presence of 100 mM NaCl; type: functional; summary of the method: as §2
[12] = system: Candida albicans; assay: Induction of membrane damage in Candida albicans ATCC 18804 by Sytox green dye influx assay; type: functional, organism-based
Summary of the method: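 Mid-log cells (10^7 CFU/ml) washed and resuspended in phosphate buffer with 1 µM Sytox green at 30°C. Once basal fluorescence was constant, peptide was added and the fluorescence increase recorded at excitation 488 nm and emission 540 nm.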

[13] = system: Candida albicans; assay: Fungicidal activity against Candida albicans ATCC 18804 at MFC in presence of 0.5 mM MgCl2; type: functional, organism-based; summary of the method: as §2
[14] = Toxicity in human Erythrocyte assessed as hemolysis at 100 uM; type: cell-based; conditions: erythrocytes, read-out: Activity; summary of the method: as §4
[15] = system: Candida albicans; assay: Fungicidal activity against Candida albicans ATCC 18804 at MFC pretreated with 50 uM carbonyl cyanide m-chlorophenylhydrazone for 2 hrs at 30 deg C; type: functional, organism-based; summary of the method: as §1
[16] = system: Candida albicans; assay: Fungicidal activity against Candida albicans ATCC 18804 at MFC in presence of 25 mM NaCl; type: functional, organism-based; summary of the method: as §2
[17] = system: Candida albicans; assay: Fungicidal activity against Candida albicans ATCC 18804 at MFC in presence of 25 mM MgCl2; type: functional, organism-based; summary of the method: as §2

- Drug uptake [6]: Active
- Drug uptake [7]: Active
Compound: CC[C@H](C)[C@@H]1NC(=O)[C@H](CCCCN)NC(=O)[C@H]([C@@H](C)O)NC(=O)[C@H](Cc2ccccc2)NC(=O)[C@H]([C@@H](C)CC)NC(=O)[C@@H]2CCCN2C(=O)[C@@H](NC(=O)[C@H](C)N)CSSC[C@@H](C(=O)N[C@@H](CCCCN)C(=O)O)NC(=O)[C@H](CCCCN)NC(=O)[C@H](C)NC(=O)[C@H](CCCCN)NC(=O)CNC(=O)[C@H](CCCNC(=N)N)NC(=O)[C@H](Cc2ccc(O)cc2)NC(=O)[C@H]([C@@H](C)O)NC(=O)CNC(=O)[C@H](CCC(N)=O)NC1=O (H-ACPIFTKIQGTYRGKAKCK-OH; disulfide 2-18)
- inhibition [1]: Active
- inhibition [2]: inactive
- inhibition [3]: inactive
- inhibition [4]: Active
- MFC [5]: 18 µM (≈ 38 µg/mL)
- Activity [8]: Non-toxic
- Activity [9]: Active
- inhibition [10]: Active
- inhibition (percent killing) [11]: 50%
- Activity [12]: Active
- inhibition [13]: Active
- hemolysis at 100 µM [14]: 15%
- fungicidal activity (active/not active) [15]: Active
- inhibition [16]: Active

Compound: CC[C@H](C)[C@@H]1NC(=O)[C@H](CCCCN)NC(=O)[C@H]([C@@H](C)O)NC(=O)[C@H](Cc2ccccc2)NC(=O)[C@H]([C@@H](C)CC)NC(=O)[C@@H]2CCCN2C(=O)[C@@H]2CSSC[C@@H](C(=O)N[C@@H](CCCCN)C(=O)O)NC(=O)[C@@H]3CSSC[C@H](NC(=O)[C@H](CC(N)=O)NC(=O)[C@H](Cc4ccc(O)cc4)NC(=O)[C@H](Cc4cnc[nH]4)NC(=O)[C@@H](N)CC(=O)O)C(=O)N[C@@H](C(C)C)C(=O)N[C@@H](CO)C(=O)N[C@@H](CO)C(=O)NCC(=O)NCC(=O)N[C@@H](CCC(N)=O)C(=O)N[C@@H](CSSC[C@H](NC(=O)[C@H]([C@@H](C)O)NC(=O)CNC(=O)[C@H](CCC(N)=O)NC1=O)C(=O)N[C@@H](Cc1ccc(O)cc1)C(=O)N[C@@H](CCCNC(=N)N)C(=O)NCC(=O)N[C@@H](CCCCN)C(=O)N[C@@H](C)C(=O)N[C@@H](CCCCN)C(=O)N3)C(=O)N[C@@H](CC(C)C)C(=O)N[C@@H](Cc1ccc(O)cc1)C(=O)N[C@@H](CO)C(=O)N[C@@H](C)C(=O)N2 (H-DHYNCVSSGGQCLYSACPIFTKIQGTCYRGKAKCCK-OH; disulfide 5-34, 12-27, 17-35)
- inhibition [1]: inactive
- inhibition [2]: inactive
- inhibition [3]: inactive
- MFC [5]: 7 µM (≈ 27.5 µg/mL)
- inhibition (percent killing) [11]: 50%
- inhibition [13]: Active
- fungicidal activity (active/not active) [15]: inactive
- inhibition [16]: inactive

- Drug uptake [6]: Active
- Drug uptake [7]: Active
Compound: CC[C@H](C)[C@@H]1NC(=O)[C@H](CCC(N)=O)NC(=O)[C@H](CCCCN)NC(=O)[C@H](Cc2ccc(O)cc2)NC(=O)[C@H](CCCNC(=N)N)NC(=O)[C@H](CCCNC(=N)N)NC(=O)[C@@H]2CCCN2C(=O)[C@@H](NC(=O)[C@@H](N)Cc2ccccc2)CSSC[C@@H](C(=O)N[C@@H](CCCCN)C(=O)O)NC(=O)[C@H](CCCCN)NC(=O)[C@H]([C@@H](C)O)NC(=O)CNC(=O)[C@@H]2CCCN2C(=O)[C@H](CC(C)C)NC(=O)CNC(=O)[C@H]([C@@H](C)O)NC(=O)CNC1=O (H-FCPRRYKQIGTGLPGTKCK-OH; disulfide 2-18)
- inhibition [1]: Active
- inhibition [2]: inactive
- inhibition [3]: inactive
- inhibition [4]: Active
- MFC [5]: 18 µM (≈ 38.7 µg/mL)
- Activity [8]: Non-toxic
- Activity [9]: Active
- inhibition [10]: Active
- inhibition (percent killing) [11]: 50%
- Activity [12]: Active
- inhibition [13]: Active
- hemolysis at 100 µM [14]: 15%
- fungicidal activity (active/not active) [15]: Active
- inhibition [16]: Active

- Drug uptake [6]: Active
- Drug uptake [7]: Active
Compound: CC[C@H](C)[C@@H]1NC(=O)[C@H](CCC(N)=O)NC(=O)[C@H](CCC(=O)O)NC(=O)[C@H](CCC(=O)O)NC(=O)[C@H](CCCCN)NC(=O)[C@@H]2CCCN2C(=O)[C@H](CC(C)C)NC(=O)[C@@H](NC(=O)[C@@H](N)CO)CSSC[C@@H](C(=O)N[C@@H](CCCNC(=N)N)C(=O)N[C@@H](CCCNC(=N)N)C(=O)N[C@@H](CCCCN)C(=O)N[C@@H](CCCCN)C(=O)O)NC(=O)[C@H](CCCCN)NC(=O)[C@H](CCCNC(=N)N)NC(=O)CNC(=O)[C@H](CCCNC(=N)N)NC(=O)[C@H]([C@@H](C)O)NC(=O)[C@H](CO)NC(=O)[C@H](CCCCN)NC(=O)CNC1=O (H-SCLPKEEQIGKSTRGRKCRRKK-OH; disulfide 2-18)
- inhibition [1]: Active
- inhibition [3]: inactive
- inhibition [4]: Active
- MFC [5]: 16 µM (≈ 41.4 µg/mL)
- inhibition [17]: Active
- Activity [8]: Non-toxic
- Activity [9]: Active
- inhibition [10]: Active
- inhibition (percent killing) [11]: 50%
- Activity [12]: Active
- hemolysis at 100 µM [14]: 15%
- fungicidal activity (active/not active) [15]: Active
- inhibition [16]: Active
